Measurements published in ChEMBL document CHEMBL5724801, “EUbOPEN Chemogenomics Library - Multiplex” (2024).
Where “and” joins values, the source holds several entries; their conditions need not be identical. Equal entries are not always repeated.

The compounds below were run on HEK-293T (assay: Multiplex assay against HEK293T). Details: human, 12 h, 1 µM, compound concentration 1 uM.
Format: toxicity, cell-based
Outline: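 Phenotypes for tubulin, mitochondrial mass and membrane permeability are expressed as per cents of healthy-nucleus cells. Cells were stained live at seeding with Hoechst33342, BioTracker Green Microtubule Cytoskeleton Dye, MitoTracker Red and Annexin V Alexa Fluor 680, then imaged after compound addition on a CQ1 microscope at 37°C and 5% CO2. Machine-learning gating in CellPathfinder separated Hoechst high-intensity objects from normal cells, divided normal cells by nuclear state (healthy, pyknosed, fragmented) and divided pyknosed cells into mitotic or apoptotic.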
COC(=O)C1=C(C)NC(C)=C(C(=O)OC(C)C)C1c1cccc2nonc12 (stereo unspecified) [ISRADIPINE] was tested, and the “Population Apoptotic (%)” value was 14.42% and 4.72%, the “Population Fragmented Nuclei (%)” value was 2.79% and 5.84% and the “Population Hoechst High Intensity Objects (%)” value was 0%. The “Population Membrane Permeable-Phenotype (%)” value was 0%, the “Population Mitochondria Different-Phenotype (%)” value was 37.14% and 47.83% and the “Population Mitotic Cells (%)” value was 85.58% and 95.28%. The “Population Normal (%)” value was 100%, the “Population Pyknosed Nuclei (%)” value was 32.2% and 77.37% and the “Total Cell Count” value was 323 and 137.
Oc1c(CN2CCN(c3ccccn3)CC2)cc(Cl)c2cccnc12 was tested, and the “Population Apoptotic (%)” value was 30% and 45%, the “Population Fragmented Nuclei (%)” value was 6% and 5% and the “Population Healthy Nuclei (%)” value was 83% and 80%. For the same compound, the “Population Hoechst High Intensity Objects (%)” value was 7%, the “Population Membrane Permeable-Phenotype (%)” value was 0% and the “Population Mitochondria Different-Phenotype (%)” value was 44% and 59%. For the same compound, the “Population Mitotic Cells (%)” value was 70% and 54%, the “Population Normal (%)” value was 92% and the “Population Pyknosed Nuclei (%)” value was 10% and 13%. For the same compound, the “Population Tubulin-Different-Phenotype (%)” value was 34% and 20% and the “Total Cell Count” value was 424 and 354.

Same assay, conditions: human, 12 h, 10 µM, compound concentration 10 uM
COC(=O)C1=C(C)NC(C)=C(C(=O)OC(C)C)C1c1cccc2nonc12 (stereo unspecified) [ISRADIPINE] was tested, and the “Population Apoptotic (%)” value was 3.97% and 9.29%, the “Population Fragmented Nuclei (%)” value was 0.97% and 1.28% and the “Population Hoechst High Intensity Objects (%)” value was 0.32% and 0%. For the same compound, the “Population Membrane Permeable-Phenotype (%)” value was 0.65% and 0%, the “Population Mitochondria Different-Phenotype (%)” value was 39.61% and 35.71% and the “Population Mitotic Cells (%)” value was 96.03% and 90.71%. The “Population Normal (%)” value was 99.68% and 100%, the “Population Pyknosed Nuclei (%)” value was 49.03% and 89.74% and the “Total Cell Count” value was 309 and 156.
For Oc1c(CN2CCN(c3ccccn3)CC2)cc(Cl)c2cccnc12, the “Population Apoptotic (%)” value was 71% and 73%, the “Population Fragmented Nuclei (%)” value was 16% and 18% and the “Population Healthy Nuclei (%)” value was 64% and 69%. For the same compound, the “Population Hoechst High Intensity Objects (%)” value was 11% and 6%, the “Population Membrane Permeable-Phenotype (%)” value was 0% and the “Population Mitochondria Different-Phenotype (%)” value was 64% and 70%. The “Population Mitotic Cells (%)” value was 28% and 26%, the “Population Normal (%)” value was 88% and 93% and the “Population Pyknosed Nuclei (%)” value was 18% and 12%. For the same compound, the “Population Tubulin-Different-Phenotype (%)” value was 20% and 32% and the “Total Cell Count” value was 197 and 327.

Same assay, conditions: human, 24 h, 1 µM, compound concentration 1 uM
COC(=O)C1=C(C)NC(C)=C(C(=O)OC(C)C)C1c1cccc2nonc12 (stereo unspecified) [ISRADIPINE] was tested, and the “Population Apoptotic (%)” value was 10.81% and 2.08%, the “Population Fragmented Nuclei (%)” value was 3.28% and 3.47% and the “Population Healthy Nuclei (%)” value was 76.5% and 41.04%. For the same compound, the “Population Hoechst High Intensity Objects (%)” value was 0% and 1.14%, the “Population Membrane Permeable-Phenotype (%)” value was 2.62% and 1.41% and the “Population Mitochondria Different-Phenotype (%)” value was 16.9% and 15.49%. The “Population Mitotic Cells (%)” value was 89.19% and 97.92%, the “Population Normal (%)” value was 100% and 98.86% and the “Population Pyknosed Nuclei (%)” value was 20.22% and 55.49%. For the same compound, the “Population Tubulin-Different-Phenotype (%)” value was 7.62% and 1.41%.
For Oc1c(CN2CCN(c3ccccn3)CC2)cc(Cl)c2cccnc12, the “Population Apoptotic (%)” value was 34% and 33%, the “Population Fragmented Nuclei (%)” value was 6% and 7% and the “Population Healthy Nuclei (%)” value was 84%. For the same compound, the “Population Hoechst High Intensity Objects (%)” value was 3%, the “Population Membrane Permeable-Phenotype (%)” value was 0% and the “Population Mitochondria Different-Phenotype (%)” value was 22% and 40%. For the same compound, the “Population Mitotic Cells (%)” value was 65% and 66%, the “Population Normal (%)” value was 96% and the “Population Pyknosed Nuclei (%)” value was 9% and 8%. For the same compound, the “Population Tubulin-Different-Phenotype (%)” value was 23% and 13% and the “Total Cell Count” value was 529 and 427.

Same assay, conditions: human, 24 h, 10 µM, compound concentration 10 uM
For COC(=O)C1=C(C)NC(C)=C(C(=O)OC(C)C)C1c1cccc2nonc12 (stereo unspecified) [ISRADIPINE], the “Population Apoptotic (%)” value was 14.52% and 14.29%, the “Population Fragmented Nuclei (%)” value was 1% and 1.72% and the “Population Hoechst High Intensity Objects (%)” value was 0.5% and 0%. For the same compound, the “Population Membrane Permeable-Phenotype (%)” value was 1.48% and 0%, the “Population Mitochondria Different-Phenotype (%)” value was 27.68% and 22.58% and the “Population Mitotic Cells (%)” value was 85.48% and 85.71%. The “Population Normal (%)” value was 99.5% and 100%, the “Population Pyknosed Nuclei (%)” value was 31.08% and 80.46% and the “Population Tubulin-Different-Phenotype (%)” value was 40.59% and 25.81%. The “Total Cell Count” value was 401 and 174.
With Oc1c(CN2CCN(c3ccccn3)CC2)cc(Cl)c2cccnc12 the “Population Apoptotic (%)” value was 93% and 81%, the “Population Fragmented Nuclei (%)” value was 18% and 21% and the “Population Healthy Nuclei (%)” value was 65% and 63%. For the same compound, the “Population Hoechst High Intensity Objects (%)” value was 13% and 7%, the “Population Membrane Permeable-Phenotype (%)” value was 1% and the “Population Mitochondria Different-Phenotype (%)” value was 65% and 78%. The “Population Mitotic Cells (%)” value was 6% and 18%, the “Population Normal (%)” value was 86% and 92% and the “Population Pyknosed Nuclei (%)” value was 15%. The “Population Tubulin-Different-Phenotype (%)” value was 19% and 34% and the “Total Cell Count” value was 227 and 354.

Same assay, conditions: human, 48 h, 1 µM, compound concentration 1 uM
In the case of COC(=O)C1=C(C)NC(C)=C(C(=O)OC(C)C)C1c1cccc2nonc12 (stereo unspecified) [ISRADIPINE], the “Population Apoptotic (%)” value is reported as 8.94% and 17.46%, the “Population Fragmented Nuclei (%)” value is reported as 4.71% and 1.73% and the “Population Healthy Nuclei (%)” value is reported as 86.76% and 76.47%. The “Population Hoechst High Intensity Objects (%)” value was 0% and 1.03%, the “Population Membrane Permeable-Phenotype (%)” value was 5.91% and 5.88% and the “Population Mitochondria Different-Phenotype (%)” value was 13.5% and 15.84%. For the same compound, the “Population Mitotic Cells (%)” value was 91.06% and 82.54%, the “Population Normal (%)” value was 100% and 98.97% and the “Population Pyknosed Nuclei (%)” value was 8.52% and 21.8%.
Oc1c(CN2CCN(c3ccccn3)CC2)cc(Cl)c2cccnc12 was tested, and the “Population Apoptotic (%)” value was 29% and 31%, the “Population Fragmented Nuclei (%)” value was 12% and 10% and the “Population Healthy Nuclei (%)” value was 80% and 83%. For the same compound, the “Population Hoechst High Intensity Objects (%)” value was 3%, the “Population Membrane Permeable-Phenotype (%)” value was 0% and the “Population Mitochondria Different-Phenotype (%)” value was 22% and 17%. For the same compound, the “Population Mitotic Cells (%)” value was 70% and 68%, the “Population Normal (%)” value was 96% and the “Population Pyknosed Nuclei (%)” value was 6% and 5%. The “Population Tubulin-Different-Phenotype (%)” value was 16% and 10% and the “Total Cell Count” value was 689 and 518.

Same assay, conditions: human, 48 h, 10 µM, compound concentration 10 uM
With COC(=O)C1=C(C)NC(C)=C(C(=O)OC(C)C)C1c1cccc2nonc12 (stereo unspecified) [ISRADIPINE] the “Population Apoptotic (%)” value was 9.09% and 15.38%, the “Population Fragmented Nuclei (%)” value was 2.12% and 2.49% and the “Population Healthy Nuclei (%)” value was 83.92% and 48.96%. For the same compound, the “Population Hoechst High Intensity Objects (%)” value was 0.14% and 0%, the “Population Membrane Permeable-Phenotype (%)” value was 6.22% and 3.39% and the “Population Mitochondria Different-Phenotype (%)” value was 41.85% and 34.75%. For the same compound, the “Population Mitotic Cells (%)” value was 90.91% and 84.62%, the “Population Normal (%)” value was 99.86% and 100% and the “Total Cell Count” value was 710 and 241.
In the case of Oc1c(CN2CCN(c3ccccn3)CC2)cc(Cl)c2cccnc12, the “Population Apoptotic (%)” value is reported as 83% and 94%, the “Population Fragmented Nuclei (%)” value is reported as 23% and 28% and the “Population Healthy Nuclei (%)” value is reported as 44% and 49%. For the same compound, the “Population Hoechst High Intensity Objects (%)” value was 25% and 14%, the “Population Membrane Permeable-Phenotype (%)” value was 0% and the “Population Mitochondria Different-Phenotype (%)” value was 60% and 81%. For the same compound, the “Population Normal (%)” value was 74% and 85%, the “Population Pyknosed Nuclei (%)” value was 31% and 22% and the “Population Tubulin-Different-Phenotype (%)” value was 30% and 42%. The “Total Cell Count” value was 204 and 295.
